ChEMBL document CHEMBL1127698, “Matrix metalloproteinase inhibitors containing a (carboxyalkyl)amino zinc ligand: modification of the P1 and P2' residues” (J Med Chem, 1994)

What was measured:
[1] = Half-life period for the activity is tested at pH 6.8; type: ADME
Outline: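 Inhibitor at 20 μM in 20 mM sodium phosphate, pH 6.8, held at 30 °C. Aliquots were injected every 3 h over 24 h onto C18 reverse-phase HPLC with a 5–60% acetonitrile gradient containing 0.1% TFA.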

Interstitial collagenase = target: T1, Interstitial collagenase (Homo sapiens, UniProt P03956); assay: Activity against human collagenase (MMP-1).
T1 sequence (P03956 whole entry): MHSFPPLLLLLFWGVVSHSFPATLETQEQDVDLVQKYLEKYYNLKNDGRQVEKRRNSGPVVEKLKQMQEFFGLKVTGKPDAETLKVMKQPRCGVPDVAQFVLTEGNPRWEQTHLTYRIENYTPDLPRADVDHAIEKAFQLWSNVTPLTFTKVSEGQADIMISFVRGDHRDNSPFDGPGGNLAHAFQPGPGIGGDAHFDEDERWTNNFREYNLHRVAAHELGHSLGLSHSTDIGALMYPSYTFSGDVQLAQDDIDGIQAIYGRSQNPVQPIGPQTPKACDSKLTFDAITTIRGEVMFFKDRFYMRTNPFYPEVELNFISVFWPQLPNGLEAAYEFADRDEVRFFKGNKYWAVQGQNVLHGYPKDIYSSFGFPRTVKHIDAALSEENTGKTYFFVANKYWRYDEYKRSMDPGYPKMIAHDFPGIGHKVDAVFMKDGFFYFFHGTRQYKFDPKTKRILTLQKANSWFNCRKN

[2] = target: Matrix metalloproteinase-9 (Homo sapiens, UniProt P14780); assay: Activity against human gelatinase (MMP-9).
Chain of Matrix metalloproteinase-9 (P14780 whole entry): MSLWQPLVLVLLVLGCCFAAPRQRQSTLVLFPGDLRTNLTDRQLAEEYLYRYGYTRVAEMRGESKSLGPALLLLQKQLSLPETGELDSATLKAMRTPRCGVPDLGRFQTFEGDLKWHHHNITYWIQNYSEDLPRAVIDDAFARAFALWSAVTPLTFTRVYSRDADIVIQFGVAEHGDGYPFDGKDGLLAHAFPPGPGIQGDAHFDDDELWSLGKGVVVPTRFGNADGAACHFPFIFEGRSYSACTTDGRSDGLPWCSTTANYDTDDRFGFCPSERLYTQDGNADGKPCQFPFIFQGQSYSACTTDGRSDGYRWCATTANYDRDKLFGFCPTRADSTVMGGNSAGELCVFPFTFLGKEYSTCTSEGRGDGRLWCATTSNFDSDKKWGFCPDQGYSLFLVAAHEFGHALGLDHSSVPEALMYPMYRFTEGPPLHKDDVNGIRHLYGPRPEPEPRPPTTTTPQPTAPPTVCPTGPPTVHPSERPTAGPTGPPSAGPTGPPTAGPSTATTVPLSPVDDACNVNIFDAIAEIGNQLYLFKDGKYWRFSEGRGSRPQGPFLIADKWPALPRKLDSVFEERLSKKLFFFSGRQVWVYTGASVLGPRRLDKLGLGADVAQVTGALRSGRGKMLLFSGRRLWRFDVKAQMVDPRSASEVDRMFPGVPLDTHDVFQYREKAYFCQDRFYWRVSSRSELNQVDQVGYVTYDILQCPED
Outline: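 Human gelatinase at 1 nM in pH 7.6 Tris buffer (200 mM NaCl, 5 mM CaCl2, 20 μM ZnSO4, 0.05% Brij 35), with inhibitors at 3-fold dilutions from 10 000 to 0.057 nM. Ki came from % inhibition vs log concentration, with substrate far below Km.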

Stromelysin-1 = Stromelysin-1 (Homo sapiens, UniProt P08254); assay: Activity against human stromelysin (MMP-3).
Chain of Stromelysin-1 (P08254 whole entry): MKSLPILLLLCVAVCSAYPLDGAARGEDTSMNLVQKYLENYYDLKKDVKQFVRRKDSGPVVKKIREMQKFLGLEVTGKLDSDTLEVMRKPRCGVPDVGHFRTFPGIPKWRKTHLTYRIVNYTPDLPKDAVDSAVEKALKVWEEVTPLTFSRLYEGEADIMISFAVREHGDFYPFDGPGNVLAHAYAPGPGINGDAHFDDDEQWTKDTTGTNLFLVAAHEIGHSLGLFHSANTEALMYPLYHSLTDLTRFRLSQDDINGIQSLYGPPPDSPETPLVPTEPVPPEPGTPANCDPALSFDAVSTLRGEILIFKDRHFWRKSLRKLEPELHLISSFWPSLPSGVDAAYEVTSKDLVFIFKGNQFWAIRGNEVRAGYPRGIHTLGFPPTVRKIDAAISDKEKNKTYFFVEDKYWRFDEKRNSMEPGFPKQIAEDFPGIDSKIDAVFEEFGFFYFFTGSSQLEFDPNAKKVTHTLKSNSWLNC
Outline: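 Fluorogenic stromelysin assay: human enzyme 10 nM in pH 7.6 Tris buffer (200 mM NaCl, 5 mM CaCl2, 20 μM ZnSO4, 0.05% Brij 35). Inhibitors ran from 10 000 to 0.057 nM in 3-fold steps. Ki came from % inhibition vs log[inhibitor], with substrate far below Km.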

Structure (SMILES) | half-life [1] | IC50 (Interstitial collagenase) | IC50 [2] | IC50 (Stromelysin-1)
CNC(=O)CNC(=O)[C@H](CC(C)C)N[C@H](CCN1C(=O)c2cc3ccccc3cc2C1=O)C(=O)O |  | 370 nM | 124 nM | > 10000 nM
CC(C)C[C@H](N[C@H](CCN1C(=O)c2cc3ccccc3cc2C1=O)C(=O)O)C(=O)N1CCCC1c1cccnc1 (stereo in doubt; 76) |  | 164 nM | 70 nM | 4080 nM
CNC(=O)[C@H](Cc1ccccc1)NC(=O)[C@H](CC(C)C)N[C@H](CCN1C(=O)c2ccccc2C1=O)C(=O)O | 10 h | 81 nM | 59 nM | 5970 nM
CC(C)C[C@H](N[C@H](CCN1C(=O)c2cc3ccccc3cc2C1=O)C(=O)O)C(=O)N(C)C |  | 86 nM | 82 nM | > 10000 nM
CC(C)C[C@H](N[C@H](CCN1C(=O)c2cc3ccccc3cc2C1=O)C(=O)O)C(=O)N(C)Cc1ccccc1 |  | 37 nM | 57 nM | 1160 nM
CC(C)C[C@H](N[C@H](CCN1C(=O)c2cc3ccccc3cc2C1=O)C(=O)O)C(=O)NCc1cccnc1 |  | 139 nM | 36 nM | 309 nM
CC(C)C[C@H](N[C@H](CCN1C(=O)c2cc3ccccc3cc2C1=O)C(=O)O)C(=O)NCCc1ccccc1 |  | 160 nM | 35 nM | > 10000 nM
CNC(=O)[C@H](Cc1ccccc1)NC(=O)[C@H](CC(C)C)N[C@H](CCNC(=O)OCc1ccccc1)C(=O)O |  |  | 580 nM | 3570 nM
CNC(=O)[C@H](C)NC(=O)[C@H](CC(C)C)N[C@H](CCN1C(=O)c2cc3ccccc3cc2C1=O)C(=O)O |  | 86 nM | 69 nM | 5630 nM
CC(C)C[C@H](N[C@H](CCN1C(=O)c2cc3ccccc3cc2C1=O)C(=O)O)C(=O)N1CCc2ccccc2C1 |  | 84 nM | 88 nM | 2190 nM
CC(C)C[C@H](N[C@H](CCN1C(=O)c2cc3ccccc3cc2C1=O)C(=O)O)C(=O)Nc1ccccc1 |  |  | 101 nM | 12500 nM
CC(C)C[C@H](N[C@H](CCN1C(=O)c2cc3ccccc3cc2C1=O)C(=O)O)C(=O)NC1CCCc2ccccc21 (stereo not given in full) |  | 108 nM | 75 nM | 2470 nM
CNC(=O)[C@H](Cc1ccccc1)NC(=O)[C@H](CC(C)C)N[C@H](CCN1C(=O)c2cc3ccc(OC)cc3cc2C1=O)C(=O)O |  | 36 nM |  | 
CC(C)C[C@@H](N[C@H](CCN1C(=O)c2cc3ccccc3cc2C1=O)C(=O)O)C(=O)NC(C)c1ccccc1 (stereo not given in full) |  | 74 nM | 76 nM | 4700 nM
CNC(=O)[C@H](Cc1ccccc1)NC(=O)[C@H](CC(C)C)N[C@H](CCNC(=O)c1ccc2ccccc2c1)C(=O)O | > 100 h | 488 nM | 49 nM | 2340 nM
CNC(=O)[C@H](CC(C)C)N[C@H](CCN1C(=O)c2cc3ccccc3cc2C1=O)C(=O)O |  | 490 nM | 706 nM | > 10000 nM
CC(C)C[C@H](N[C@H](CCN1C(=O)c2cc3ccccc3cc2C1=O)C(=O)O)C(=O)NCc1ccc(C(=O)O)cc1 |  | 56 nM | 74 nM | 178 nM
CNC(=O)[C@H](Cc1ccccc1)NC(=O)[C@H](CC(C)C)N[C@H](CCN1Cc2cc3ccccc3cc2C1=O)C(=O)O | > 100 h | 211 nM | 63 nM | 7880 nM
CC(C)C[C@H](N[C@H](CCN1C(=O)c2cc3ccccc3cc2C1=O)C(=O)O)C(=O)N1CCN(C)CC1 |  | 54 nM | 70 nM | 1890 nM

Now from value to molecule:

half-life [1] | IC50 (Interstitial collagenase) | IC50 [2] | IC50 (Stromelysin-1) | Structure (SMILES)
15.5 h | 12 nM | 5 nM |  | CNC(=O)[C@H](Cc1ccccc1)NC(=O)[C@H](CC(C)C)N[C@H](CCN1C(=O)c2cc3c(cc2C1=O)OCO3)C(=O)O
37 h | 44 nM | 13 nM | 121 nM | CC(C)C[C@H](NC(=O)[C@H](CC(C)C)N[C@H](CCN1C(=O)c2cc3ccccc3cc2C1=O)C(=O)O)C(=O)NCCN1CCOCC1
 | 270 nM | 30 nM | 2980 nM | CC(C)C[C@H](N[C@H](CCN1C(=O)c2cc3ccccc3cc2C1=O)C(=O)O)C(=O)NCc1nnn(C)n1
 | 70 nM | 6.7 nM | 295 nM | CC(C)C[C@H](N[C@H](CCN1C(=O)c2cc3ccccc3cc2C1=O)C(=O)O)C(=O)NCc1ccc(S(N)(=O)=O)cc1
 | 41 nM | 15 nM | 1480 nM | CC(C)C[C@H](N[C@H](CCN1C(=O)c2cc3ccccc3cc2C1=O)C(=O)O)C(=O)NCc1cccc(F)c1
 | 190 nM | 28 nM | 341 nM | CNC(=O)[C@H](Cc1ccccc1)NC(=O)[C@H](CC(C)C)N[C@H](CCN1C(=O)c2cccc3c(Br)ccc(c23)C1=O)C(=O)O
1.7 h | 38 nM | 4.8 nM | 2170 nM | CNC(=O)[C@H](Cc1ccccc1)NC(=O)[C@H](CC(C)C)N[C@H](CCn1c(=O)c2cc3c(=O)[nH]c(=O)c3cc2c1=O)C(=O)O
 | 87 nM | 32 nM | 1520 nM | CC(C)C[C@H](N[C@H](CCN1C(=O)c2cc3ccccc3cc2C1=O)C(=O)O)C(=O)NCc1ccccc1
 | 19 nM | 14 nM | 631 nM | CNC(=O)C(NC(=O)[C@H](CC(C)C)N[C@H](CCN1C(=O)c2cc3ccccc3cc2C1=O)C(=O)O)c1ccccc1 (stereo not given in full)
1.7 h | 22 nM | 7.5 nM | 518 nM | CNC(=O)[C@H](Cc1ccccc1)NC(=O)[C@H](CC(C)C)N[C@H](CCN1C(=O)c2cc3ccccc3nc2C1=O)C(=O)O
 | 51 nM | 12 nM | 965 nM | CC(C)C[C@H](N[C@H](CCN1C(=O)c2cc3ccccc3cc2C1=O)C(=O)O)C(=O)NC(C)c1ccccc1 (stereo not given in full)
 | 44 nM | 18 nM | 960 nM | CC(C)C[C@H](N[C@H](CCN1C(=O)c2cc3ccccc3cc2C1=O)C(=O)O)C(=O)N1CCCC1c1cccnc1 (stereo in doubt; 75)
10.9 h | 15 nM | 2.1 nM | 427 nM | CCCOc1ccc2c(c1)C(=O)N(CC[C@@H](N[C@@H](CC(C)C)C(=O)N[C@@H](Cc1ccccc1)C(=O)NC)C(=O)O)C2=O
 | 152 nM | 27 nM | 481 nM | CNC(=O)[C@H](CCCN=C(N)N)NC(=O)[C@H](CC(C)C)N[C@H](CCN1C(=O)c2cc3ccccc3cc2C1=O)C(=O)O
27 h | 49 nM | 11 nM | 1300 nM | CNC(=O)[C@H](CC(C)C)NC(=O)[C@H](CC(C)C)N[C@H](CCN1C(=O)c2cc3ccccc3cc2C1=O)C(=O)O
87 h | 54 nM | 7.4 nM | 1370 nM | CNC(=O)[C@H](Cc1ccccc1)NC(=O)[C@H](CC(C)C)N[C@H](CCN1C(=O)c2cc3ccccc3c(OC)c2C1=O)C(=O)O
 | 29 nM | 3.8 nM | 72 nM | CNC(=O)[C@H](Cc1ccc(O)cc1)NC(=O)[C@H](CC(C)C)N[C@H](CCN1C(=O)c2cc3ccccc3cc2C1=O)C(=O)O
29 h | 20 nM | 5 nM | 91 nM | CNC(=O)[C@H](Cc1ccccc1)NC(=O)[C@H](CC(C)C)N[C@H](CCN1C(=O)c2cc3ccccc3cc2C1=O)C(=O)O
7.2 h | 36 nM | 15 nM | 1400 nM | CNC(=O)[C@H](Cc1ccccc1)NC(=O)[C@H](CC(C)C)N[C@H](CCN1C(=O)c2cc3cccc(OC)c3cc2C1=O)C(=O)O
7.8 h | 19 nM | 4.5 nM | 216 nM | CNC(=O)[C@H](Cc1ccccc1)NC(=O)[C@H](CC(C)C)N[C@H](CCN1C(=O)c2ccc(-c3ccccc3)cc2C1=O)C(=O)O
